According to ChEMBL document CHEMBL4513216, “Probing the Open Global Health Chemical Diversity Library for Multistage-Active Starting Points for Next-Generation Antimalarials” (ACS Infect Dis, 2020):

Test: Toxicity liver stage against HepG2, at 10uM
Assay type: cell-based
Set-up: test concentration 10 uM, cell line HepG2-A16-CD81EGFP
Settings: human, HepG2-A16-CD81EGFP cells; read-out: INHIBITION
Method in brief: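 Uninfected HepG2-A16-CD81EGFP cells, 3 × 10^3 per well, 1536-well, plated on prespotted compound at 10 μM final, parasite-free screening media added to match infected plates; puromycin 10 μM positive, DMSO 0.5% negative; run in parallel with 48 h PbLuc assay at 37 °C, 5% CO2; viability by CellTiter-Glo luminescence, normalized to controls.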

| Structure (SMILES) | cytotoxicity at 10 µM [%] |
| --- | --- |
| Cc1nc(C(=O)Nc2cccnc2)c(C(C)C)s1 | -2.36 |
| O=C(c1ccno1)N1CC2(CCC(C(=O)N3CCCC3)O2)C1 (stereo not given) | -157 |
| COCC1c2nnn(CC3CC3)c2CCN1C(=O)c1cc(C)[nH]c1C (stereo not given) | -140 |
| Cc1noc(C)c1CN1CC2(CCN(C(=O)c3cc[nH]n3)C2)CC1=O (stereo not given) | 12.2 |
| Cc1nc(CN2CCO[C@H]3CN(C(=O)c4ccncc4)C[C@H]32)cs1 | -146 |
| CN1CCN(C(=O)c2cc(-c3cccs3)cs2)CC1 | 3.51 |
| CC(C)CCNC(=O)C1CCCN1C(=O)Nc1cccc(F)c1 (stereo not given) | -1.04 |
| Cc1nc2cc(F)ccc2cc1C(=O)N1CCN(CC(C)O)CC1 (stereo not given) | 2.49 |
| Cc1nc(C)c(C(=O)N2CCc3ccc(F)cc3C2C)o1 (stereo not given) | -1.65 |
| Cc1nc(C)n(CC2CCCN2c2ncnc3sc(C)c(C)c23)n1 (stereo not given) | 21.4 |
| CCCN(CC(=O)NC)C(=O)c1ccc(-c2nc(C)cs2)cc1 | -20.8 |
| Cn1cc(N2CCN(c3ccc(C#N)c(Cl)c3)CC2=O)cn1 | -3.81 |
| CC(=O)c1c(F)cccc1NC1CCN(S(=O)(=O)C2CC2)CC1 | 12.5 |
| CN1CCN(C(=O)NCCNc2ncccn2)Cc2ccccc21 | -4.47 |
| CN(C(=O)CNC(=O)CC(C)(C)C)C1CCN(c2ccccn2)CC1 | 13.9 |
| Cn1cc(C(C)(O)CNC(=O)c2ccc(Br)s2)cn1 (stereo not given) | -52.7 |
| O=C(Nc1ccc(N2CCCC2)nc1)N1CCc2sccc2C1 | -16.6 |
| Cc1c(CC(=O)N2CCN(CC(F)(F)F)CC2)nnn1-c1ccccc1 | -14.8 |
| CC1CCN(CCNC(=O)c2ccccc2N2CCOCC2)CC1 | -6.05 |
| CSCCC(=O)N1CCCCC1CCn1cccn1 (stereo not given) | -1.94 |
| CN(Cc1cc(C(C)(C)C)n[nH]1)C(=O)c1cn2ccsc2n1 | -12.6 |
| Cc1ccc(C2(O)CCN(C(=O)c3sccc3S(N)(=O)=O)CC2)nc1 | -3.3 |
| CCn1ccnc1CN(C)C1CCCN(Cc2ccccc2F)C1 (stereo not given) | 4.77 |

| Structure (SMILES) | cytotoxicity at 10 µM [%] |
| --- | --- |
| CC(C)N1CC(C(=O)N2CCC(Oc3ccccc3Cl)CC2)CC1=O (stereo not given) | -3.21 |
| Cc1nn(C)cc1Cn1c(=O)c(C)nc2ccccc21 | -1.21 |
| Cc1nc(CN2CCCC(N(C)CCCc3ccccc3)C2)no1 (stereo not given) | -0.704 |
| O=C(NC1CC1)N1CCN(c2cnccn2)CC1 | -7.39 |
| CN(C)CC(=O)N1CCN(CC(O)c2ccc(F)cc2)CC1 (stereo not given) | -9.11 |
| Clc1snnc1CN1CCCC1Cn1cncn1 (stereo not given) | -20.7 |
| Cc1cc(C)n(C2CCCN(C(=O)CCOc3ccccc3F)C2)n1 (stereo not given) | -6.19 |
| COc1cc(S(=O)(=O)N2CCc3ccc(Cl)cc32)cc(C(=O)O)c1OC | -1.34 |
| CCn1cnnc1CNC(=O)N1CCC(CN2CCOCC2)CC1 | -7 |
| CC(Cc1cccc(Cl)c1)NC(=O)Nc1cnn(CC(N)=O)c1 (stereo not given) | -15 |
| Cc1ccc(-c2nc(CC(=O)N3CCN(c4cnccn4)CC3)cs2)o1 | -13 |
| CCc1nc(CN2CCCN(CC(O)c3ccccc3)CC2)no1 (stereo not given) | -14 |
| CC(NC(=O)NCCCN(C(C)C)S(C)(=O)=O)c1ccncc1 (stereo not given) | -14.9 |
| O=C(CCC1CCCO1)NS(=O)(=O)c1ccc(Cl)cc1 (stereo not given) | -9.36 |
| c1ccc(CN2CCNCC(Cc3cnccn3)C2)cc1 (stereo not given) | -8.65 |
| CS(=O)(=O)N1CCC2(CCCN(Cc3ccccn3)C2)C1 (stereo not given) | -148 |
| O=C(C[C@@H]1COC[C@H]2CN(Cc3cccnc3)C[C@@H]12)N1CCCC1 | -128 |
| Cc1cccc(N2CCc3ncnc(C4CC4)c3CC2)n1 | -148 |
| c1cc(CN2CCN3C[C@H](Oc4cncnc4)C[C@H]3C2)ccn1 | -108 |
| Cc1nc(CN2CCOCC3(CCN(c4cnccn4)CC3)C2)cs1 | 7.37 |
| COCc1nn(C(C)C)c2c1CCN(Cc1nccs1)C2 | 8.42 |
| O=C([C@@H]1COC[C@H]2CN(c3ccncn3)C[C@H]21)N1CCCCO1 | -132 |
